697 NFkB inh – lowers PMA/ionomycin-induced NF-kB signal in 697 B cells | 697 B-cell NF-kB luciferase reporter, 16 h | inhibition, % at 4 µM | 330,000 compounds, 0.33% hits | AID 435022; in the data active means inhibition above about 35%
NR2E3 ag-1 – agonists of human NR2E3 nuclear receptor | CHO-S Gal4-NCOR/VP16-NR2E3 two-hybrid, luciferase | inhibition of corepressor binding, % at 3.98 µM | 360,000 compounds, 0.35% hits | AID 602229;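 active means inhibition above the mean of all tested compounds plus 3 SD, cut at about 70% in these data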;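 further: 0% = DMSO with NR2E3 transfected cells and 100% = cells lacking NR2E3 construct; higher means lower luciferase signal from less NR2E3 corepressor binding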
Target sequence (Q9Y5X4 whole entry, looked up, the tested form may be a part): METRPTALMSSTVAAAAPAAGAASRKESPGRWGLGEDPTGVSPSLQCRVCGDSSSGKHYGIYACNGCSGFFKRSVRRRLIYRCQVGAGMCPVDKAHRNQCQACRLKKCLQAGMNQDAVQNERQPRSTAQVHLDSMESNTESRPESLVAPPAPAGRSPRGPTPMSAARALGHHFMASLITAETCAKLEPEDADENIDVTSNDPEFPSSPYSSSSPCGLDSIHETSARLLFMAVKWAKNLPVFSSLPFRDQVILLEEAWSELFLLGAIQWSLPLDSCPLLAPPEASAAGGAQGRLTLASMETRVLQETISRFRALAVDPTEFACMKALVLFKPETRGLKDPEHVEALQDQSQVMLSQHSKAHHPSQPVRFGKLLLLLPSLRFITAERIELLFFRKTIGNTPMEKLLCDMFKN
Gli-Sufu antag – blocks Gli-Sufu signaling in a luciferase reporter; 340,000 compounds, 0.74% hits; AID 588413; inhibition, % at 5 µM; Sufu-KO-LIGHT fibroblasts, Gli luciferase reporter luminescence;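 active means inhibition above about 55%, limit read from the data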;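 further: 0% = DMSO-treated cells and 100% = wells with medium but no cells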
GalR3 antagonist – antagonists of human GalR3; O60755; HEK293 GalR3-CNG cAMP membrane potential fluorescence; galR3 body fused to GalR1 C-terminus; inhibition, % at 3 µM; 360,000 compounds, 0.44% hits;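 active means inhibition above the screen-wide average plus 3 SD, cut at about 13% in these data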;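 further: forskolin and galanin both at EC90 stimulate the cells; cAMP rise reported by CNG channel membrane potential dye signal; 0% = forskolin plus galanin with DMSO and 100% = forskolin alone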
Jurkat NFkB inh – inhibitors of the PMA/ionomycin-induced NF-kB reporter in Jurkat cells. PMA/ionomycin-induced NF-kB luciferase reporter, luminescence. inhibition, % at 4 µM. 330,000 compounds, 0.53% hits; in the data active means inhibition above about 50%
NR2E3 ag-2 – NR2E3 (human) agonism. Q9Y5X4. 320,000 compounds, 0.12% hits. inhibition of corepressor binding, % at 4.78 µM. AID 2300. GST-NR2E3/biotin-RetCOR TR-FRET, 1536-well;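 active means percent inhibition above the cutoff of mean plus 3 SD of all tested compounds, set per screening campaign, cut at about 20% in these data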;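 further: 0% = DMSO wells and 100% = biotin wells as full block of FRET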
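System: GST-NR2E3 and biotin-RetCOR proteins; probe or stimulus: 7 nM biotin-RetCOR; doses: compound at 4.8 µM, single dose; schedule: Compound–protein incubation for 5 h at 4 °C; detection: time-resolved FRET; read-out: percent inhibition; controls: biotin wells as high control, 0.6% DMSO wells as low control; format: 1536-well plates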
NR2E3 agonist cf – confirmation of human NR2E3 nuclear receptor agonists; shares compounds with NR2E3 ag-2; cell-free NR2E3 corepressor release, TR-FRET, 5 h; activation (reported as inhibition), % at 3.98 µM; 360 compounds, 39% hits; in the data active means activation above about 20%
PPARg-NCOR2 ag – counter-screen for NR2E3 agonists: human PPARgamma-NCOR2 interaction agonists | shares compounds with NR2E3 ag-2 | TR-FRET PPARg-NCOR2 coregulator interaction, biochemical | inhibition, % at 3.98 µM | 360 compounds, 45% hits | AID 504787; in the data active means inhibition above about 20%;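 further: 0% = DMSO vehicle and 100% = wells without protein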
Numbers without * were called inactive; x = no result shown. Compounds with a hit are over-represented: about 1.8% of the library has one in this group of screens.

SMILES	697 NFkB inh	NR2E3 ag-1	Gli-Sufu antag	GalR3 antagonist	Jurkat NFkB inh	NR2E3 ag-2	NR2E3 agonist cf	PPARg-NCOR2 ag
CCCCn1c(NC(=O)c2ccccc2Cl)c(C#N)c2nc3ccccc3nc21	4	96*	15	-2	6	19	x	x
CCOC(=O)/C(=N\Nc1ccc(Br)cc1)N1CC(C)OC(C)C1 (configuration not stated)	18	77*	11	x	3	0	x	x
Cc1cc([N+](=O)[O-])ccc1NC(=O)Nc1ccccc1F	-1	-7	7	-3	12	2	x	x
COc1cccc(C2C(C(=O)c3cc4ccccc4o3)=C(O)C(=O)N2c2cc(C)on2)c1 (configuration not stated)	-1	-29	-6	-1	-8	27*	26*	26*
C[C@H]1CN(C(=O)OC(C)(C)C)CCN1c1ccc(N2CC[C@@H](O)C2)c(C#N)c1	x	x	x	1	x	x	x	x
Cc1ccc(N2CSC3=C(C#N)C(c4cccs4)CC(=O)N3C2)cc1 (configuration not stated)	-6	-30	-46	x	-22	24*	-6	9
COc1ccc(Oc2cccc3c2S(=O)(=O)N(C2CC2)C[C@@H](COCc2ccccc2)O3)cc1	x	x	x	-8	x	x	x	x
O=C(N[C@H](Cc1ccccc1)C(=O)NCC1CCCCC1)[C@H]1O[C@@H](n2ccc(=O)[nH]c2=O)[C@H](O)[C@@H]1O	x	x	x	-8	x	x	x	x
COc1ccc(CCNC(=O)C(=O)NCC2CCCN2S(=O)(=O)c2ccccc2)cc1 (configuration not stated)	-5	14	-18	-2	10	5	x	x
COC(=O)C1=C(C)N(CC(C)C)C(=S)NC1c1ccc(-c2ccccc2)cc1 (configuration not stated)	x	x	x	-6	x	x	x	x
CN(C)CCCNCC(=O)c1c(-c2ccccc2)n(C)c2ccccc12	x	-3	16	-7	x	-3	x	x
Cc1cc(C(=O)O)ccc1-n1c(C)ccc1C	9	x	x	x	-7	21*	23*	-4
O=C(Nc1n[nH]c(=S)s1)c1ccc2ccccc2c1	-24	-7	-108	-2	-56	-2	x	x
N#C/C(=C\c1ccc([N+](=O)[O-])o1)c1nc2ccccc2[nH]1	-6	x	17	-2	25	-1	x	x
c1ccc(CCNc2ncnc3c2nnn3Cc2ccccc2)cc1	5	-18	-6	-5	-1	22*	-11	-5
Cc1ccc(-c2c3c(nc4sc(C(N)=O)c(N)c24)CCCC3)o1	-11	15	-7	-3	-9	26*	-10	2
CC(=O)Nc1ccc(NC(=O)C(C)OC(=O)/C(C#N)=C/c2ccc(N(C)C)cc2)cc1 (configuration not stated)	-45	-46	-5	-6	17	34*	30*	30*
O=C1NC(Cc2cnc[nH]2)C(=O)N2CCCC12 (configuration not stated)	x	x	x	-7	x	x	x	x
CCOc1ccccc1NC(=O)CCSc1nc2n[nH]c(C)c2c(=N)n1-c1ccccc1Cl	5	-30	4	-3	-5	26*	32*	34*
Fc1ccc(NCc2nnc(SCc3nnc(-c4ccccc4)o3)n2CC2CCCO2)cc1 (configuration not stated)	5	-5	17	-4	1	36*	-18	4
O=c1c2cc(O)c(O)cc2oc2cc(O)c(C3OC(CO)C(O)C(O)C3O)c(O)c12 (configuration not stated)	15	-21	-36	-4	2	29*	20*	-5
